Laboratory results reported in ChEMBL document CHEMBL4033643, “Synthesis and in vitro antitumour activity of crassalactone D, its stereoisomers and novel cinnamic ester derivatives” (Eur J Med Chem, 2017).
Calls of active or inactive are those of the source. No cut-off for these calls is given here.

Key:
[1] = tested on: K562; test: Cell cycle arrest in human K562 cells assessed as accumulation at G0/G1 phase at IC50 after 72 hrs by propidium iodide staining based flow cytometry (reference value: 38.48%); format: functional
[2] = tested on: HeLa; test: Cytotoxicity against human HeLa cells assessed as reduction in cell viability after 72 hrs by MTT assay; format: functional, cell-based
[3] = tested on: MCF7; test: Cytotoxicity against human MCF7 cells assessed as reduction in cell viability after 72 hrs by MTT assay; format: functional, cell-based; settings: MCF7, 72 h
[4] = tested on: K562; test: Induction of apoptosis in human K562 cells assessed as total necrotic cells by Annexin V-FITC/propidium iodide staining based flow cytometry (reference value: 0.23%); format: functional
[5] = tested on: K562; test: Induction of apoptosis in human K562 cells assessed as gated late apoptotic cells by Annexin V-FITC/propidium iodide staining based flow cytometry (reference value: 0.88%); format: functional
[6] = tested on: K562; test: Cell cycle arrest in human K562 cells assessed as total cell levels at M4 phase at IC50 after 72 hrs by propidium iodide staining based flow cytometry (reference value: 0.50%); format: functional
[7] = tested on: Raji; test: Cytotoxicity against human Raji cells assessed as reduction in cell viability after 72 hrs by MTT assay; format: functional, cell-based
[8] = tested on: K562; test: Induction of apoptosis in human K562 cells assessed as increase in Bax expression level by Western blot analysis; format: functional, cell-based
Summary of the method: (§1)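 Western blot of treated K562 cells for Bcl-2, Bax, activated caspase 3 and cleaved PARP (85 kDa fragment). Blots developed by ECL, with band expression quantified by densitometry against an untreated control sample.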

[9] = tested on: K562; test: Induction of apoptosis in human K562 cells assessed as total viable cells by Annexin V-FITC/propidium iodide staining based flow cytometry (reference value: 92.45%); format: functional
[10] = tested on: HL-60; test: Cytotoxicity against human HL60 cells assessed as reduction in cell viability after 72 hrs by MTT assay; format: functional, cell-based; settings: HL-60, 72 h
[11] = tested on: K562; test: Cell cycle arrest in human K562 cells assessed as total cell levels at G0/G1 phase at IC50 after 72 hrs by propidium iodide staining based flow cytometry (reference value: 39.97%); format: functional
[12] = tested on: K562; test: Induction of apoptosis in human K562 cells assessed as gated early apoptotic cells by Annexin V-FITC/propidium iodide staining based flow cytometry (reference value: 3.18%); format: functional
[13] = tested on: MDA-MB-231; test: Cytotoxicity against human MDA-MB-231 cells assessed as reduction in cell viability after 72 hrs by MTT assay; format: functional, cell-based; settings: MDA-MB-231, 72 h
[14] = tested on: K562; test: Cell cycle arrest in human K562 cells assessed as total cell levels at S phase at IC50 after 72 hrs by propidium iodide staining based flow cytometry (reference value: 36.49%); format: functional
[15] = tested on: K562; test: Induction of apoptosis in human K562 cells assessed as decrease in Bcl-2 expression level by Western blot analysis; format: functional, cell-based; summary of the method: as §1
[16] = tested on: A549; test: Cytotoxicity against human A549 cells assessed as reduction in cell viability after 72 hrs by MTT assay; format: functional, cell-based; settings: A549, 72 h
[17] = tested on: Jurkat; test: Cytotoxicity against human Jurkat cells assessed as reduction in cell viability after 72 hrs by MTT assay; format: functional, cell-based
[18] = tested on: K562; test: Induction of apoptosis in human K562 cells assessed as specific apoptosis by Annexin V-FITC/propidium iodide staining based flow cytometry; format: functional; parameters: concentration or dose not given beside the values
[19] = tested on: K562; test: Cell cycle arrest in human K562 cells assessed as accumulation at G2/M phase at IC50 after 72 hrs by propidium iodide staining based flow cytometry (reference value: 19.01%); format: functional
[20] = tested on: K562; test: Cytotoxicity against human K562 cells assessed as reduction in cell viability after 72 hrs by MTT assay; format: functional, cell-based; settings: K562, 72 h
[21] = tested on: K562; test: Cell cycle arrest in human K562 cells assessed as accumulation at S phase at IC50 after 72 hrs by propidium iodide staining based flow cytometry (reference value: 41.03%); format: functional
[22] = tested on: K562; test: Induction of apoptosis in human K562 cells assessed as total early apoptotic cells by Annexin V-FITC/propidium iodide staining based flow cytometry (reference value: 3.07%); format: functional
[23] = tested on: K562; test: Cell cycle arrest in human K562 cells assessed as accumulation at sub G1 phase at IC50 after 72 hrs by propidium iodide staining based flow cytometry (reference value: 1.48%); format: functional
[24] = tested on: K562; test: Induction of apoptosis in human K562 cells assessed as total late apoptotic cells by Annexin V-FITC/propidium iodide staining based flow cytometry (reference value: 0.77%); format: functional
[25] = tested on: K562; test: Induction of apoptosis in human K562 cells assessed as gated viable cells by Annexin V-FITC/propidium iodide staining based flow cytometry (reference value: 95.78%); format: functional
[26] = tested on: K562; test: Cell cycle arrest in human K562 cells assessed as total cell levels at G2/M phase at IC50 after 72 hrs by propidium iodide staining based flow cytometry (reference value: 14.31%); format: functional
[27] = tested on: K562; test: Induction of apoptosis in human K562 cells assessed as specific necrosis by Annexin V-FITC/propidium iodide staining based flow cytometry; format: functional; parameters: concentration or dose not given beside the values
[28] = tested on: K562; test: Induction of apoptosis in human K562 cells assessed as gated necrotic cells by Annexin V-FITC/propidium iodide staining based flow cytometry (reference value: 0.24%); format: functional
[29] = tested on: MRC5; test: Cytotoxicity against human MRC5 cells assessed as reduction in cell viability after 72 hrs by MTT assay; format: cell-based; settings: MRC5, 72 h

| Compound | Activity [1] | IC50 [2] | IC50 [3] | Activity [4] | Activity [5] | Activity [6] | IC50 [7] | Activity [8] | Activity [9] | IC50 [10] | Activity [11] | Activity [12] | IC50 [13] | Activity [14] | Activity [15] | IC50 [16] | IC50 [17] | Activity [18] | Activity [19] | IC50 [20] | other results |
| --- | --- | --- | --- | --- | --- | --- | --- | --- | --- | --- | --- | --- | --- | --- | --- | --- | --- | --- | --- | --- | --- |
| O=C1C=C[C@@]2(C[C@H](OC(=O)/C=C/c3ccc([N+](=O)[O-])cc3)[C@@H](c3ccccc3)O2)O1 | 33.85% | 9.45 µM | 12.5 µM | 1.64% | 2.23% | 2.67% | > 100 µM | Active | 73.05% | 1.32 µM | 31.72% | 11.87% | > 100 µM | 34.91% | inactive | 56.2 µM | 86.5 µM | 10.54% | 25.14% | 7.45 µM | Activity [21]: 38.08%; Activity [22]: 10.32%; Activity [23]: 2.93%; Activity [24]: 1.94%; Activity [25]: 84.01%; Activity [26]: 22.88%; Activity [27]: 2.18%; Activity [28]: 1.89%; IC50 [29]: > 100 µM |
| O=C1C=C[C@]2(C[C@H](O)[C@H](c3ccccc3)O2)O1 | 15.18% | 35.4 µM | 11 µM | 1.07% | 8.1% | 0.6% | 8.84 µM | Active | 74.8% | 6.11 µM | 11.56% | 3.35% | 45.1 µM | 13.07% | Active | 35.2 µM | 1.01 µM | 7.78% | 66.56% | 1.21 µM | Activity [21]: 17.17%; Activity [22]: 2.87%; Activity [23]: 1.09%; Activity [24]: 6.94%; Activity [25]: 87.3%; Activity [26]: 51.44%; Activity [27]: 2.84%; Activity [28]: 1.25%; IC50 [29]: > 100 µM |
| COc1ccc(/C=C/C(=O)O[C@H]2C[C@]3(C=CC(=O)O3)O[C@@H]2c2ccccc2)cc1 | 21.08% | 3.34 µM | 3.14 µM | 0.2% | 2.92% | 2.67% | 89.7 µM | Active | 44.16% | 8.67 µM | 16.74% | 37.43% | > 100 µM | 32.71% | inactive | 33.6 µM | 58.1 µM | 37.78% | 34.45% | 2.12 µM | Activity [21]: 41.08%; Activity [22]: 27.83%; Activity [23]: 3.39%; Activity [24]: 2.17%; Activity [25]: 59.39%; Activity [26]: 27.1%; Activity [27]: 3.86%; Activity [28]: 0.27%; IC50 [29]: > 100 µM |
| O=C1C=C[C@@]2(C[C@H](O)[C@@H](c3ccccc3)O2)O1 | 39.26% | 2.12 µM | 3.57 µM | 2.81% | 11.28% | 0.94% | 5.97 µM | Active | 24.92% | 1.02 µM | 29.6% | 3.97% | > 100 µM | 26.52% | inactive | 21.3 µM | 0.34 µM | 11.74% | 24.28% | 0.54 µM | Activity [21]: 35.2%; Activity [22]: 1.3%; Activity [23]: 1.26%; Activity [24]: 3.69%; Activity [25]: 76.16%; Activity [26]: 18.07%; Activity [27]: 4.8%; Activity [28]: 8.59%; IC50 [29]: > 100 µM |
| O=C1C=C[C@@]2(C[C@H](OC(=O)/C=C/c3ccccc3)[C@@H](c3ccccc3)O2)O1 | 23.1% | 0.58 µM | 0.58 µM | 0.02% | 4.67% | 54.83% | 2.38 µM | Active | 2.12% | 5.61 µM | 21.87% | 82.46% | 3.45 µM | 13.85% | Active | 28.1 µM | 87.6 µM | 86.01% | 5.34% | 20.5 µM | Activity [21]: 14.63%; Activity [22]: 68.98%; Activity [23]: 56.93%; Activity [24]: 3.48%; Activity [25]: 12.84%; Activity [26]: 5.03%; Activity [27]: 4.12%; Activity [28]: 0.03%; IC50 [29]: > 100 µM |
